Measured values reported in ChEMBL document CHEMBL1133451, “Optimization of substituted N-3-benzylimidazoquinazolinone sulfonamides as potent and selective PDE5 inhibitors” (J Med Chem, 2000).

Legend:
[1] = In vitro selectivity ratio of Bovine Heart PDE1 to human platelet PDE5 was determined
Method in brief: (§1)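 Scintillation proximity PDE assay at room temperature, read by scintillation counting. Substrates: [³H]cGMP for PDE5 (sonicated human platelet homogenate) and PDE1 (bovine heart, with 1 µM calmodulin and 4 mM calcium). PDE2 (rat kidney cytosol, Mono-Q purified) used [³H]cAMP plus 1 µM nonradioactive cGMP. PDE6 was stripped from bovine rod outer segments and trypsin-activated. Blank subtracted; activity as percent of vehicle; ratio = IC50 other/IC50 PDE5.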

[2] = test system: cGMP-specific 3',5'-cyclic phosphodiesterase (Oryctolagus cuniculus); test: Rabbit Corpus Cavernosum functional assay at 30 nM to determine the efficacy of PDE5 inhibition activity.
[3] = In vitro selectivity ratio of PDE6 of Bovine retina to human platelet PDE5 was determined; method in brief: as §1
[4] = In vitro selectivity ratio of PDE2 of Rat kidney to human platelet PDE5 was determined; method in brief: as §1
[5] = target: cGMP-specific 3',5'-cyclic phosphodiesterase (Homo sapiens, UniProt O76074); test: In vitro inhibitory concentration against human platelet Phosphodiesterase 5 was determined
[6] = Selectivity ratio for Bovine retinal PDE6 and human platelet PDE5; method in brief: as §1

`CCCOc1ccc(S(N)(=O)=O)cc1-c1nc(O)c2cc3c(cc2n1)ncn3Cc1ccc(F)cc1` showed an IC50 ratio [1] greater than 10000, a Control relaxation [2] of 100% and an IC50 ratio [3] of 20. For the same compound, the IC50 ratio [4] was greater than 10000.

Work on `CCCOc1ccc(S(=O)(=O)N2CC[C@@H](N(C)C)C2)cc1-c1nc(O)c2cc3c(cc2n1)ncn3Cc1ccccc1` yielded an IC50 ratio [1] greater than 10000, a Control relaxation [2] of 110% and an IC50 [5] of 1.1 nM. It also gave an IC50 ratio [3] of 30 and an IC50 ratio [4] greater than 10000.

`CCCOc1ccc(S(N)(=O)=O)cc1-c1nc2cc3ncn(Cc4ccc(F)cc4)c3cc2c(=O)[nH]1` gave an IC50 [5] of 3.2 nM.

Work on `CCCOc1ccc(S(=O)(=O)N2CCN(CC)CC2)cc1-c1nc(O)c2cc3c(cc2n1)ncn3Cc1ccccc1` yielded an IC50 ratio [1] greater than 10000, a Control relaxation [2] of 90% and an IC50 [5] of 1.1 nM. For the same compound, the IC50 ratio [3] was 50 and the IC50 ratio [4] was greater than 10000.

Compound `CCCOc1ccc(S(=O)(=O)N2CCN(CC)CC2)cc1-c1nc(O)c2cc3c(cc2n1)ncn3Cc1cccc(OC)c1` has an IC50 ratio [1] greater than 10000, a Control relaxation [2] of 130% and an IC50 [5] of 1.1 nM. It also gave an IC50 ratio [3] of 50 and an IC50 ratio [4] of 7000.

Work on `CCCOc1ccc(S(=O)(=O)N2CCN(C)CC2)cc1-c1nc(O)c2cc3c(cc2n1)ncn3Cc1ccccc1` yielded an IC50 ratio [1] of 3400, a Control relaxation [2] of 120% and an IC50 ratio [3] of 20. For the same compound, the IC50 ratio [4] was greater than 10000.

Compound `CCCOc1ccc(S(=O)(=O)N2CC[C@@H](N(C)C)C2)cc1-c1nc(O)c2cc3c(cc2n1)ncn3Cc1ccc(Cl)cc1` has an IC50 ratio [1] greater than 10000, an IC50 [5] of 0.52 nM and an IC50 ratio [3] of 50. For the same compound, the IC50 ratio [4] was greater than 10000.

With `CCCOc1ccc(S(=O)(=O)N2CCN(CC)CC2)cc1-c1nc2cc3ncn(Cc4ccccc4Cl)c3cc2c(=O)[nH]1` the IC50 [5] was 1.6 nM.

Compound `CCCOc1ccc(S(=O)(=O)N2CCN(CC)CC2)cc1-c1nc2cc3ncn(Cc4ccccc4OC)c3cc2c(=O)[nH]1` has an IC50 [5] of 0.62 nM.

With `CCCOc1ccc(C(N)=O)cc1-c1nc(O)c2cc3c(cc2n1)ncn3Cc1ccc(F)cc1` the IC50 ratio [1] was greater than 100000, the Control relaxation [2] was 140% and the IC50 ratio [3] was 60. The IC50 ratio [4] was greater than 100000.

Compound `CCCOc1ccc(S(=O)(=O)N2CCN(CC)CC2)cc1-c1nc(O)c2cc3c(cc2n1)ncn3Cc1cccc(F)c1` has an IC50 ratio [1] greater than 10000, a Control relaxation [2] of 100% and an IC50 ratio [3] of 80. For the same compound, the IC50 ratio [4] was greater than 10000.

For `CCCOc1ccc(C(=O)N2CCN(CC)CC2)cc1-c1nc2cc3ncn(Cc4ccc(F)cc4)c3cc2c(=O)[nH]1`, the IC50 [5] was 35 nM.

With `CCCOc1ccc(S(=O)(=O)N2CC[C@H](N(C)C)C2)cc1-c1nc(O)c2cc3c(cc2n1)ncn3Cc1ccccc1` the IC50 ratio [6] was 3 and the IC50 [5] was 27 nM.

`CCCOc1ccc(S(=O)(=O)N2CCN(CC)CC2)cc1-c1nc2cc3ncn(Cc4cccc(F)c4)c3cc2c(=O)[nH]1` showed an IC50 [5] of 1.4 nM.

In the case of `CCCOc1ccc(S(=O)(=O)N2CCN(CC)CC2)cc1-c1nc(O)c2cc3c(cc2n1)ncn3Cc1ccccc1Cl`, the IC50 ratio [1] is reported as greater than 10000, the Control relaxation [2] is reported as 90% and the IC50 ratio [3] is reported as 40. It also gave an IC50 ratio [4] greater than 10000.

With `CCCOc1ccc(S(=O)(=O)N2CC[C@@H](N(C)C)C2)cc1-c1nc2cc3ncn(Cc4ccc(F)cc4)c3cc2c(=O)[nH]1` the IC50 ratio [1] was greater than 10000, the Control relaxation [2] was 120% and the IC50 [5] was 0.2 nM. The IC50 ratio [3] was 70 and the IC50 ratio [4] was greater than 10000.

For `CCCOc1ccc(S(=O)(=O)N2CCN(CC)CC2)cc1-c1nc(O)c2cc3c(cc2n1)ncn3Cc1ccc(F)cc1`, the IC50 ratio [1] was greater than 10000, the Control relaxation [2] was 100% and the IC50 [5] was 1.7 nM. For the same compound, the IC50 ratio [3] was 80 and the IC50 ratio [4] was greater than 10000.

`CCCOc1ccc(C(=O)N2CC[C@@H](N(C)C)C2)cc1-c1nc2cc3ncn(Cc4ccc(F)cc4)c3cc2c(=O)[nH]1` gave an IC50 [5] of 40 nM.

For `CCCOc1ccc(S(=O)(=O)N2CCN(C)CC2)cc1-c1nc2cc3ncn(Cc4ccc(F)cc4)c3cc2c(=O)[nH]1`, the IC50 [5] was 3.3 nM.
